{"source": "ChEMBL document CHEMBL1155811", "about": "“Bioactive brominated metabolites from the Red Sea sponge Pseudoceratina arabica” (2008)", "key": {"Klebsiella pneumoniae": {"tested_on": "Klebsiella pneumoniae", "assay": "Antibacterial activity against Klebsiella pneumoniae ATCC 10032 assessed as inhibition zone at 1 mg after 24 hrs by agar diffusion method", "assay_type": "functional", "settings": "ATCC 10032, 24 h, read-out: IZ", "procedure,_shortened": "(§1)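 Agar diffusion (cup method). Each compound, 1 mg dissolved in 1 mL DMF; 100 µL of this solution was placed in cups cut in seeded agar. Plates were incubated at 37 °C for 24 h and the inhibition zone was measured.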"}, "HCT-116": {"tested_on": "HCT-116", "assay": "Cytotoxicity against human HCT116 cells at 10 ug/mL by MTT assay", "assay_type": "functional, cell-based"}, "Jejunum [1]": {"tested_on": "Jejunum", "assay": "Parasympatholytic activity in isolated rabbit jejunum assessed as decrease in 10gamma-acetylcholine induced intestinal contraction", "assay_type": "functional, tissue-based", "settings": "Oryctolagus cuniculus", "procedure,_shortened": "(§2)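 Isolated rabbit jejunum. Compounds in distilled H2O (1.0 mg/mL stock), used at 1/1000 and 1/100 dilutions. Normal contractions recorded first. Then 0.1 mL nicotine (1/1000 dilution) or 10 gamma acetylcholine (0.1 mL of 1/10 000 dilution) added after the compound. Change in intestinal contraction recorded.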"}, "Heart [2]": {"tested_on": "Heart", "assay": "Parasympatholytic activity in isolated perfused rabbit heart assessed as decrease in nicotine-induced effect", "assay_type": "functional, tissue-based", "settings": "Oryctolagus cuniculus", "procedure,_shortened": "(§3)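 Rabbit heart perfused by modified Langendorff method. Normal contractions recorded and receptors (nicotinic, muscarinic, histaminergic, adrenergic) checked. Compound added at 1/100 dilution of 1.0 mg/mL aqueous stock. Then 0.1 mL nicotine (1/1000 dilution of 1 mL/100 mL H2O) or 10 gamma acetylcholine (0.1 mL of 1/10 000 dilution of 1 g/100 mL H2O) given; change in contraction recorded.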"}, "Jejunum [3]": {"tested_on": "Jejunum", "assay": "Parasympatholytic activity in isolated rabbit jejunum assessed as decrease in nicotine-induced intestinal contraction", "assay_type": "functional, tissue-based", "settings": "Oryctolagus cuniculus", "procedure,_shortened": "as §2"}, "Heart [4]": {"tested_on": "Heart", "assay": "Parasympatholytic activity in isolated perfused rabbit heart assessed as decrease in 10gamma-acetylcholine induced effect", "assay_type": "functional, tissue-based", "settings": "Oryctolagus cuniculus", "procedure,_shortened": "as §3"}, "Staphylococcus aureus": {"tested_on": "Staphylococcus aureus", "assay": "Antibacterial activity against Staphylococcus aureus ATCC 6538P assessed as inhibition zone at 1 mg after 24 hrs by agar diffusion method", "assay_type": "functional", "settings": "read-out: IZ", "procedure,_shortened": "as §1"}, "Pseudomonas aeruginosa": {"tested_on": "Pseudomonas aeruginosa", "assay": "Antibacterial activity against Pseudomonas aeruginosa ATCC 9027 assessed as inhibition zone at 1 mg after 24 hrs by agar diffusion method", "assay_type": "functional", "settings": "ATCC 9027, 24 h, read-out: IZ", "procedure,_shortened": "as §1"}, "Candida albicans": {"tested_on": "Candida albicans", "assay": "Antifungal activity against Candida albicans ATCC 2091 assessed as inhibition zone at 1 mg after 24 hrs by agar diffusion method", "assay_type": "functional", "settings": "ATCC 2091, 24 h, read-out: IZ", "procedure,_shortened": "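Agar diffusion (cup) assay; Candida albicans ATCC 2091. Compound 1 mg dissolved in 1 mL DMF, 100 µL placed per cup; incubated 37 °C for 24 h; inhibition zone measured in mm.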"}}, "note": "Activity calls are given as the source filed them. The rule behind the calls is not given here."}
{"smiles": "COc1c(Br)cc(O)c(O)c1C=O", "values": [{"measurement": "zone of inhibition at 1000 µg/disc", "setting": "Klebsiella pneumoniae", "value": 3, "unit": "mm"}, {"measurement": "Activity", "setting": "HCT-116", "value": "Not toxic"}]}
{"smiles": "C[N+]1=C2C=C(N)C(=O)c3[nH]cc(c32)CC1", "values": [{"measurement": "Activity", "setting": "HCT-116", "value": "Not toxic"}]}
{"smiles": "N#CC(=O)NCCCOc1c(Br)cc(CCN)cc1Br", "values": [{"measurement": "Activity", "setting": "HCT-116", "value": "Not toxic"}]}
{"smiles": "NCCCOc1c(Br)cc(C(O)CN)cc1Br", "note": "(stereo not drawn)", "values": [{"measurement": "Activity", "setting": "HCT-116", "value": "Not toxic"}]}
{"smiles": "NCCCOc1c(Br)cc(CCN)cc1Br", "values": [{"measurement": "Activity", "setting": "Jejunum [1]", "value": "Active"}, {"measurement": "Activity", "setting": "Heart [2]", "value": "Active"}, {"measurement": "Activity", "setting": "HCT-116", "value": "Not toxic"}, {"measurement": "Activity", "setting": "Jejunum [3]", "value": "Active"}, {"measurement": "Activity", "setting": "Heart [4]", "value": "Active"}]}
{"smiles": "CCOC(=O)c1c(O)c(O)cc(Br)c1OC", "note": "[CERATINOPHENOL A]", "values": [{"measurement": "zone of inhibition at 1000 µg/disc", "setting": "Klebsiella pneumoniae", "value": 3, "unit": "mm"}, {"measurement": "zone of inhibition at 1000 µg/disc", "setting": "Staphylococcus aureus", "value": 7, "unit": "mm"}, {"measurement": "Activity", "setting": "HCT-116", "value": "Not toxic"}, {"measurement": "zone of inhibition at 1000 µg/disc", "setting": "Pseudomonas aeruginosa", "value": 4, "unit": "mm"}, {"measurement": "zone of inhibition at 1000 µg/disc", "setting": "Candida albicans", "value": 2, "unit": "mm"}]}
{"smiles": "NCCc1cc(Br)c(OCCCNC(=O)C(N)=O)c(Br)c1", "note": "[MOLOKA'IAKITAMIDE]", "values": [{"measurement": "Activity", "setting": "Jejunum [1]", "value": "Active"}, {"measurement": "Activity", "setting": "Heart [2]", "value": "Active"}, {"measurement": "Activity", "setting": "HCT-116", "value": "Not toxic"}, {"measurement": "Activity", "setting": "Jejunum [3]", "value": "Active"}, {"measurement": "zone of inhibition at 1000 µg/disc", "setting": "Candida albicans", "value": 3, "unit": "mm"}, {"measurement": "Activity", "setting": "Heart [4]", "value": "Active"}]}
{"smiles": "COC1=C(Br)C[C@]2(OC=C1Br)ON=C(C(=O)NCCCOc1c(Br)cc(CCN)cc1Br)[C@@H]2O", "note": "[PSAMMAPLYSIN A]", "values": [{"measurement": "zone of inhibition at 1000 µg/disc", "setting": "Klebsiella pneumoniae", "value": 3, "unit": "mm"}, {"measurement": "Activity", "setting": "HCT-116", "value": "Not toxic"}]}
